Source: PubChem (several laboratories)
tolC growth inh: E. coli tolC mutant growth inhibition; E. coli BW25113 tolC mutant growth, OD615; growth inhibition, % at 10 µM (by protocol); 65,000 compounds, 2.2% hits;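 active = growth inhibition at or above a cutoff equal to the mean over every tested compound plus 3 SD, cut at about 60% in these data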;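 note: growth measured after 20 h incubation at 37 °C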
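Material: E. coli BW25113 ΔtolC::kan, tolC deletion mutant strain. Measure: percent growth inhibition. Schedule: 37 °C, 20 h exposure. Doses: single-point testing at 10 µM. Signal: A615 absorbance measurement. Buffer or medium: kanamycin-containing LB broth (50 µg/mL).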
PostGolgi ctrl: inhibits growth of the yeast control strain; efflux-deficient yeast background strain, growth absorbance A615, 16 h; inhibition, % at 10 µM; 98,000 compounds, 5% hits; AID 738
D1 mod: allosteric modulators of human D1 dopamine receptor; HEK293 D1, CRE-luciferase, dopamine EC30 potentiation; actives deviate in either direction; P21728; 58,000 compounds, 5.9% hits; B-score at 10 µM;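 active = luminescence count or its row- and column-corrected plate score outside the 99.7% band of the plate's sample wells, on either side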
PostGolgi yeast: growth inhibition of a yeast mutant, post-Golgi transport screen; post-Golgi transport phenotypic cell assay; inhibition, % at 10 µM; 98,000 compounds, 0.9% hits;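 note: yeast cells grown in 1536-well plates; yeast grown about 18 h at 30C before absorbance read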
Ecoli WT expand: blocks growth of wild type E. coli BW25113. OD600 absorbance. 98,000 compounds, 0.15% hits. growth inhibition, % at 100 µM. AID 710;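 active = growth inhibition above about 50% at one test dose, limit read from the data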;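 note: growth measured after 20 h incubation at 37 °C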
hDAT+cocaine: modulates human dopamine transporter uptake under cocaine; Q01959; LLC-PK1 hDAT cells, [14C]-dopamine uptake with cocaine IC80; actives deviate in either direction; B-score at 10 µM; 110,000 compounds, 1.3% hits;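 active = Z score or B-score, a plate-position-corrected score, falls beyond the plate's 99.7% confidence bounds, in either direction; inactive = both scores lie inside the 99.7% bounds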;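 note: scored against the spread of the other compound wells on the same plate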
Target sequence (Q01959 whole entry, looked up): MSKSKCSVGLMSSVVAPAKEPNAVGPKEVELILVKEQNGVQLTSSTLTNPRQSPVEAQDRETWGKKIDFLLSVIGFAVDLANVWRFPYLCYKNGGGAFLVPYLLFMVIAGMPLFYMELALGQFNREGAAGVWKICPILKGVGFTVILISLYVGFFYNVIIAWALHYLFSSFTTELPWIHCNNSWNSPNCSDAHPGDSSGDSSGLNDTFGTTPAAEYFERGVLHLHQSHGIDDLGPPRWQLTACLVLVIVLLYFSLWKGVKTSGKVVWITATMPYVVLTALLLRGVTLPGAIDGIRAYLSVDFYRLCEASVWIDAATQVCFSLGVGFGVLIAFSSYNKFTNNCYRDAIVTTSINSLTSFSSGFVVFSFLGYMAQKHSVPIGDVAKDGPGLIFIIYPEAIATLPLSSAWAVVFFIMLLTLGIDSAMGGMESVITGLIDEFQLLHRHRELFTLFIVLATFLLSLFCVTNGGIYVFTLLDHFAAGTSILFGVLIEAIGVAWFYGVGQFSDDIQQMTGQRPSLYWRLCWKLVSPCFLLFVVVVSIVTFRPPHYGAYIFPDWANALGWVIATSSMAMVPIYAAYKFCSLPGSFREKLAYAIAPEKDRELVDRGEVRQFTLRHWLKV
An asterisk follows results filed as active; / = not tested or not shown. Shown are actives, neighbours in structure and some others; about 9.3% of the full set was active somewhere. Cut-off read from the data, not from the text of the source, unless noted: active = inhibition above about 30%; inactive = the rest.

SMILES	tolC growth inh	PostGolgi ctrl	D1 mod	PostGolgi yeast	Ecoli WT expand	hDAT+cocaine
C=CCn1c(C)cc(C(=O)CSc2nc3ccccc3c(=O)[nH]2)c1C	0	89*	-0.02	25	3	-0.22
Cc1cc(C)n(-c2nc(Nc3ccccc3C(F)(F)F)nc(-n3nc(C)cc3C)n2)n1	/	/	/	/	/	0.033
O=C(c1ccccc1)c1nn(-c2ccc(Cl)cc2)cc1C(=O)c1cc2ccccc2oc1=O	/	12	/	-3	-12	/
COc1ccc(-c2cc(C(F)F)n3ncc(C(=O)N4CCN(C)CC4)c3n2)cc1	/	/	/	/	/	-0.69
Cc1ccc2c(CSc3nc4ccccc4c(=O)n3CCCO)cc(=O)oc2c1C	/	32*	/	-3	-3	0.96
CCOc1cc(S(=O)(=O)Nc2ccccc2CC)ccc1Cl	/	59*	/	11	2	0.93
CNc1oc(-c2ccc(Cl)cc2)nc1P(=O)(c1ccccc1)c1ccccc1	/	32*	/	7	-18	1.1
Cc1cccc(NC(=O)CSc2nc(N)cc(N)n2)c1	/	/	/	/	/	-0.44
Cc1csc(NC(=O)c2sc3nc(-c4cccs4)ccc3c2N)n1	49	22	-2.8*	0	-6	-0.51
Cc1ccc2[nH]c(=O)c(C(c3nnnn3CCc3ccccc3)N3CCOCC3)cc2c1 (configuration not stated)	-4	9	0.91	4	2	0.69
COCCn1cnnc1SCC(=O)c1ccc(S(=O)(=O)N2CCCC2)cc1	0	-1	0.38	-2	-1	0.94
Cn1c(Cn2cnc3ccccc32)nnc1SCC(=O)CC(=O)Nc1ccccc1	3	2	0.21	0	16	0.14
Cc1cccc(-c2noc(-c3ccccc3C(=O)NCC3CCCO3)n2)c1 (configuration not stated)	-11	31*	0.48	-3	4	0.22
Cc1cc2c(n1-c1ccc(Br)cc1)CC(C)(C)CC2=O	/	40*	/	0	4	-0.032
Clc1cccc(Cl)c1/C=C/c1nc2ccccc2[nH]1	/	66*	/	8	-5	-0.026
Cc1occc1-c1nnc(SCC(=O)Nc2nccs2)n1Cc1ccco1	1	36*	0.26	-4	4	0.82
Cc1ccc(S(=O)(=O)c2cc3c(=O)n4ccccc4nc3n(CC3CCCO3)c2=N)cc1C (configuration not stated)	29	/	10*	/	/	/
CCOC(=O)c1[nH]c2ccccc2c1NC(=O)CN1CCCCC1	-2	11	-0.013	7	4	1.2
O=C1CCCC2=C1C1(CCCCC1)N=C(Nc1nc3ccccc3s1)N2	-18	33*	0.32	2	-19	-0.18
COC(=O)c1c(NC(C)=O)sc2c1CCCC2	7	-6	5.5*	-5	-4	1.2
c1ccc(Nc2nc(N3CCCCC3)nc(N3CCCCC3)n2)cc1	/	53*	/	-4	-19	-0.91
Cc1ccc(S(=O)(=O)N2CCCC(C(=O)N3CCCc4ccccc43)C2)cc1 (configuration not stated)	/	20	/	0	-8	1.2
O=C(Nc1ccc(Br)c(Cl)c1)c1ccco1	100*	12	-0.71	27	5	0.31
CCc1cc(C(=O)COc2ccccc2F)c(O)cc1O	100*	16	0.005	0	18	-0.32
CCc1ccc(OCC(=O)Nc2cc(S(=O)(=O)CC)ccc2O)cc1	/	26	/	-7	2	/
SMILES	tolC growth inh	PostGolgi ctrl	D1 mod	PostGolgi yeast	Ecoli WT expand	hDAT+cocaine
COc1ccc(-c2nc3n(n2)C(c2ccccc2Cl)C(C(N)=O)=C(C)N3)cc1 (configuration not stated)	-5	12	-0.002	-2	8	1.1
c1ccc(-c2ccccn2)nc1	-1	/	/	/	/	-0.17
C#Cc1ccc2c(c1)COc1c3ccccc3nn1-2	/	/	/	/	/	0.19
COC(=O)c1ccccc1NC(=O)c1cc2ncc(Br)cn2n1	-8	12	0.34	17	-7	-2.3*
COc1ccc(OC(=O)c2cc(S(=O)(=O)N3CCCC3)ccc2Cl)cc1	/	16	/	-1	1	-2.3*
CC(C)C(=O)c1cn(CC(=O)NCc2ccco2)c2ccccc12	/	/	/	/	/	1.7
CCCc1cc(C(=O)Cc2ccc(C(=O)OCC)o2)c(O)cc1O	65*	31*	0.81	-1	12	-0.16
COC(=O)N[C@H](CC(C)=O)c1ccccc1	/	/	/	/	/	-0.16
COC(=O)CN1C(c2ccccc2)=Nc2ccc(Cl)cc2C1c1ccccc1 (configuration not stated)	/	30*	/	8	-13	2.2
CC(NC(=O)C(Cc1ccccc1)N1C(=O)C2C3CCC(C3)C2C1=O)c1ccccc1 (configuration not stated)	/	32*	/	-1	-6	1.7
CCOC(=O)C(C)c1ccc2cc(OC)ccc2c1 (configuration not stated)	/	2	/	-4	-2	-4.2*
O=C(c1ccco1)N1CCN(Cc2ccc(Cl)cc2)CC1	-1	35*	-0.68	-4	13	0.17
C[C@H]1CCC[C@@]2(O[C@H](CCO)C[C@@H](O)[C@@H]2O)O1	/	/	/	/	/	-0.62
O=C(Nc1ccccc1)[C@@H]1CC=C[C@@H]2CCN(Cc3ccc(Cl)c(Cl)c3)C(=O)[C@@H]21	/	/	/	/	/	1.8
COc1ccccc1C1/C(=C(\O)c2ccc3c(c2)OCCO3)C(=O)C(=O)N1CCCN(C)C (configuration not stated)	1	/	/	/	/	/
CCOc1ccc(S(=O)(=O)N2c3ccccc3CC2C)cc1 (configuration not stated)	/	26	/	-4	-8	-2.7*
CCOC(=O)Cc1nnc2c(Nc3ccc(Cl)cc3)nc3nonc3n12	100*	27	-0.36	10	11	-0.71
COc1ccc(C(=O)Nc2cccnc2)cc1OC	/	/	/	/	/	-0.0012
Cc1ccc(-n2c(C)cc3c2CC(C)(C)CC3=O)cc1C	/	31*	/	16	-4	0.44
Cc1cc(C)c(Cn2c(=O)n(CCCC(=O)NCc3ccco3)c(=O)c3ccccc32)c(C)c1	-11	/	0.34	/	/	-0.38
CCOC(=O)c1sc(NC(=O)c2sccc2C)cc1C	/	2	/	-9	-7	0.054
CN=c1scc(C)n1/N=C/c1ccc(O)cc1	22	1	-2.8	0	-5	0.36
CN1CCN(CCCNc2nc3ccccc3c3nc(-c4ccccc4)nn23)CC1	18	/	5.9*	/	/	/
CSc1nsc(SCC(=O)Nc2cccc(C(C)=O)c2)n1	-14	1	0.26	20	0	-0.034
CCC(=O)Nc1ccc2oc(-c3ccccc3Br)nc2c1	-3	26	-0.29	-3	-2	0.8
COC(=O)c1ccc(NC(=O)c2cn(-c3ccccc3)nc2-c2ccncc2)cc1	/	32*	/	72*	-12	-1.4
CN1CCN2c3ccccc3Cc3ccccc3C2C1 (configuration not stated)	11	/	-7*	/	/	1.4
